Source: ChEMBL document CHEMBL1126099, “Synthesis and biological characterization of alpha-(4-fluorophenyl)-4-(5-fluoro-2-pyrimidinyl)-1-piperazinebutanol and analogues as potential atypical antipsychotic agents” (J Med Chem, 1992)
Calls of active or inactive are those of the source. The rule behind the calls is not given here.

Key:
[1] = target: T1, Adrenergic receptor alpha-1 (Rattus norvegicus, UniProt P15823+P23944+P43140); assay: Inhibition of [3H]WB-4101 binding to rat cortical Alpha-1 adrenergic receptor in vitro; format: protein assay
T1 sequence (P15823 whole entry): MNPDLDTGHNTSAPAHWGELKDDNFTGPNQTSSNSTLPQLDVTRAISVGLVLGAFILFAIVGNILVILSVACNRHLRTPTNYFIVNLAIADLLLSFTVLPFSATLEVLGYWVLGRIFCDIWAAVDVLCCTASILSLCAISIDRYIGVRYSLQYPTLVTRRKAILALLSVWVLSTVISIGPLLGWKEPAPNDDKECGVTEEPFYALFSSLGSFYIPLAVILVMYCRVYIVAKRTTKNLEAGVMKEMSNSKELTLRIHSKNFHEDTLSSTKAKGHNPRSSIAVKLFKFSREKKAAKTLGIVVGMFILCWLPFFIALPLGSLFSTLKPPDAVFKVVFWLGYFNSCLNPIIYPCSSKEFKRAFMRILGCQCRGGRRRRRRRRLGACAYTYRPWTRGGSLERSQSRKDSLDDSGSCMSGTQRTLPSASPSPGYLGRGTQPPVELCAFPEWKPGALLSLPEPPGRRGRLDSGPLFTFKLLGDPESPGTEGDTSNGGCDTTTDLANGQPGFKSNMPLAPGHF
T1 sequence (P23944 whole entry): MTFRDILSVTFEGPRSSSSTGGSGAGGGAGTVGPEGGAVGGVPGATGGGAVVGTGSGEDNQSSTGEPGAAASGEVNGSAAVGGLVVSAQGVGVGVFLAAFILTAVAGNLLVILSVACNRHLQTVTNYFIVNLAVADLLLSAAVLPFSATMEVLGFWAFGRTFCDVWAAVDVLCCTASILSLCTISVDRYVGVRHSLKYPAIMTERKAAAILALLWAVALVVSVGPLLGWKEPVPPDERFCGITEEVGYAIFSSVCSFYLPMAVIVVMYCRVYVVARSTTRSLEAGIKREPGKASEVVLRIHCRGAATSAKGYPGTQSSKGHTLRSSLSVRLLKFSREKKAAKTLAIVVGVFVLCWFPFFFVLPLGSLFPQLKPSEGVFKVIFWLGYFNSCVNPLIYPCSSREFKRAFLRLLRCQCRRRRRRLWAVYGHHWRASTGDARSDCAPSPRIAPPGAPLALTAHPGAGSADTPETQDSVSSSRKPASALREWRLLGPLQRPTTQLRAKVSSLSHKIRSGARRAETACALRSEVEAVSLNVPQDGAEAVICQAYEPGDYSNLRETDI
T1 sequence (P43140 whole entry): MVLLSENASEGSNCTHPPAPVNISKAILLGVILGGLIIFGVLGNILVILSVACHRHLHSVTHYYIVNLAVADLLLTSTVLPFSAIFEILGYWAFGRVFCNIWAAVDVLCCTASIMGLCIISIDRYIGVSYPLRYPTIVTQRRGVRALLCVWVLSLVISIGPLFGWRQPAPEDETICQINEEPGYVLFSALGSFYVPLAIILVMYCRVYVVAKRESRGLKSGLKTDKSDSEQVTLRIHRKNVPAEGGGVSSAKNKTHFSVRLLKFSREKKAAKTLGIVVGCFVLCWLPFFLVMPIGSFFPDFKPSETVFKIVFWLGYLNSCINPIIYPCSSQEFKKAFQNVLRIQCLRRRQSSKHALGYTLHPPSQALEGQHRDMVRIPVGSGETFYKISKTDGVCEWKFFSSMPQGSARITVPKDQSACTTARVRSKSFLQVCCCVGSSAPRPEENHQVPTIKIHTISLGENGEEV
Method in brief: (§1)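 Competition binding against tritiated radioligand. Test drug was run at five concentrations in a single experiment, and IC50 (nM) was derived from displacement.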

D(2) dopamine receptor [2] = target: T2, D(2) dopamine receptor (Rattus norvegicus, UniProt P61169); assay: In vitro inhibitory against radioligand [3H]spiperone binding to rat striatal Dopamine receptor D2; method in brief: as §1
Rattus norvegicus [3] = species on record: Rattus norvegicus; assay: Effective peroral dose for inhibition of conditioned avoidance response in rats; format: functional; conditions: po
[4] = target: T3, Sigma non-opioid intracellular receptor 1 (Rattus norvegicus, UniProt Q9R0C9); assay: Displacement of (+)-[3H]-3-PPP from rat cortical sigma site; method in brief: as §1
Mus musculus [5] = species on record: Mus musculus; assay: Effective dose for inhibition of norepinephrine induced lethality in mouse; format: functional
Mus musculus [6] = species on record: Mus musculus; assay: Effective dose for inhibition of physostigmine induced lethality in mouse; format: functional
Rattus norvegicus [7] = assay: Effective dose for reversal of trifluoperazine-induced catalepsy in rats; I=Inactive (ED50 mg/Kg); format: functional, organism-based
Rattus norvegicus [8] = species on record: Rattus norvegicus; assay: Effective dose for ethanol potentiation in rats; format: functional
Rattus norvegicus [9] = species on record: Rattus norvegicus; assay: Effective dose for inhibition of spontaneous motor activity in rats; format: functional
Rattus norvegicus [10] = species on record: Rattus norvegicus; assay: Effective dose for motor incoordination in rats was determined by rotarod method; format: functional
Rattus norvegicus [11] = species on record: Rattus norvegicus; assay: Inhibition of apomorphine-induced stereotypy in rats via peroral route; format: functional
Rattus norvegicus [12] = assay: Effective in vivo peroral dose against induction of catalepsy in rats; format: functional
[13] = target: T3, Sigma non-opioid intracellular receptor 1; assay: Compound was tested in vitro for its ability to displace radioligand (+)-[3H]-3-PPP from rat cortical sigma receptor
[14] = target: T1, Adrenergic receptor alpha-1; assay: Inhibitory concentration against radioligand [3H]-WB- 4101 binding to rat cortical Alpha-1 adrenergic receptor; format: protein assay; method in brief: as §1
D(2) dopamine receptor [15] = target: T2, D(2) dopamine receptor; assay: Inhibitory concentration against radioligand [3H]spiperone binding to rat striatal Dopamine receptor D2
Method in brief: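 [3H]Spiperone displacement at the D2 receptor. Each value comes from a single experiment in which displacement of the tritiated ligand was measured at five concentrations of test drug, and an IC50 in nM was derived from that.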

[16] = target: T1, Adrenergic receptor alpha-1; assay: In vitro inhibitory concentration against radioligand [3H]WB-4101 binding to rat cortical alpha-1 adrenergic receptor; format: protein assay
Rattus norvegicus [17] = assay: Bmax (D2 receptor number) was determined after peroral administration of 15 mg/Kg in rats qd for 29 days; format: functional
Method in brief: (§2)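 Rats dosed orally once daily for 29 days with vehicle or test drug. Striatal D2 receptor number (Bmax, fmol/mg protein) and affinity (KD, pM) were then measured. Values are mean ± SEM for the number of preparations, with significance versus vehicle by Student's t-test (p < 0.05).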

Rattus norvegicus [18] = assay: Bmax (D2 receptor number) was determined after peroral administration of 30 mg/Kg in rats qd for 29 days; format: functional; method in brief: as §2
Rattus norvegicus [19] = assay: Effect of chronic administration at a peroral dose of 30 mg/Kg qd for 29 days on D2 receptor binding in rat striata; format: functional, organism-based; method in brief: as §2
Rattus norvegicus [20] = assay: Effect of chronic administration at a peroral dose of 15 mg/Kg qd for 29 days on D2 receptor binding in rat striata; format: functional, organism-based; method in brief: as §2
[21] = Rattus norvegicus, po, read-out: ED50

T2 sequence (P61169 whole entry): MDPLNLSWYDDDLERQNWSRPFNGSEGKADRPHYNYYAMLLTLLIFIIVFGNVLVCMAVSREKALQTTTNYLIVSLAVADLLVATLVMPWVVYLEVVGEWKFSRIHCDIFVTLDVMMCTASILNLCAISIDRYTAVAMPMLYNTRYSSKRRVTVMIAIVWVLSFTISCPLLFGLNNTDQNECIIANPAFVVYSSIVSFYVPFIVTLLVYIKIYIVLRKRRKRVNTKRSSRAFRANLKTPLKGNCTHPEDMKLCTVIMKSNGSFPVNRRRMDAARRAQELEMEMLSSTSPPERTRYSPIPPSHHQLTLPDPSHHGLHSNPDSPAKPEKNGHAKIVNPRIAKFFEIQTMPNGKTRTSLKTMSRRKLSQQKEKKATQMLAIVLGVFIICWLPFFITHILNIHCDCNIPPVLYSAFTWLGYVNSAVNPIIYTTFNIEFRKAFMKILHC
T3 sequence (Q9R0C9 whole entry): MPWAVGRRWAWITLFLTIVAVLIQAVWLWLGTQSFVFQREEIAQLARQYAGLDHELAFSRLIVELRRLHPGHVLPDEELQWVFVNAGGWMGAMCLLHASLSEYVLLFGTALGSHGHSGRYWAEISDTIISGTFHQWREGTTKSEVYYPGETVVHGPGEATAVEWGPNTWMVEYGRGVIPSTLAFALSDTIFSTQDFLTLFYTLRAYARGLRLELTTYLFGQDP

Structure (SMILES) | IC50 [1] [nM] | IC50 (D(2) dopamine receptor [2]) [nM] | ED50 (Rattus norvegicus [3]) [mg/kg] | IC50 [4] [nM] | ED50 (Rattus norvegicus [11]; [21]) [mg/kg] | ED50 (Rattus norvegicus [12]; [21]) [mg/kg] | also measured
Fc1ccc(/C=C(\CCN2CCN(c3ncccn3)CC2)c2ccc(F)cc2)cc1 | 375 | 1700 | > 100 | > 1000 | – | – | –
CSc1ccc2c(c1)N(CCC1CCCCN1C)c1ccccc1S2 (configuration not stated) [THIORIDAZINE] | – | – | – | 750 | 280 | – | ED50 (Mus musculus [5]): 2.2 mg/kg; ED50 (Mus musculus [6]): 45 mg/kg; Activity (Rattus norvegicus [7]): inactive; ED50 (Rattus norvegicus [8]): 56 mg/kg; ED50 (Rattus norvegicus [9]): 33 mg/kg; ED50 (Rattus norvegicus [10]): 20 mg/kg
CN1CCN(C2=Nc3cc(Cl)ccc3Nc3ccccc32)CC1 [CLOZAPINE] | – | – | – | – | – | > 200 | ED50 (Mus musculus [5]): 3.5 mg/kg; ED50 (Mus musculus [6]): 5.4 mg/kg; Activity (Rattus norvegicus [7]): inactive; ED50 (Rattus norvegicus [10]): 7.9 mg/kg; IC50 [13]: > 1000 nM
O[C@H](CCCN1CCN(c2ncc(F)cn2)CC1)c1ccc(F)cc1 | – | – | – | – | 44 | 11.4 | IC50 [14]: 610 nM; IC50 (D(2) dopamine receptor [15]): > 1000 nM
O=C(CCCN1CCN(c2ncc(Br)cn2)CC1)c1ccc(F)cc1 | 72 | 2190 | > 100 | 85 | – | – | –
N#CC(CCCN1CCN(c2ncc(F)cn2)CC1)c1ccc(F)cc1 (configuration not stated) | 266 | 1880 | 19.8 | 190 | > 100 | > 100 | –
O=C(CCN1CCN(c2ncc(F)cn2)CC1)c1ccc(F)cc1 | – | – | > 100 | – | > 100 | – | IC50 [16]: 523 nM; IC50 [13]: 69 nM
Oc1nc(N2CCN(CCCC(O)c3ccc(F)cc3)CC2)ncc1F (configuration not stated) | > 1000 | > 1000 | > 100 | > 1000 | > 100 | – | –
Fc1ccc(/C=C(\CCN2CCN(c3ncc(F)cn3)CC2)c2ccc(F)cc2)cc1 | 756 | 8800 | > 100 | > 1000 | – | – | –
O=C(CCCN1CCC(O)(c2ccc(Cl)cc2)CC1)c1ccc(F)cc1 [HALOPERIDOL] | – | – | 2.8 | – | 0.5 | 0.58 | ED50 (Mus musculus [5]): 26 mg/kg; ED50 (Mus musculus [6]): > 80 mg/kg; Activity (Rattus norvegicus [7]): inactive; ED50 (Rattus norvegicus [8]): 0.28 mg/kg; ED50 (Rattus norvegicus [9]): 0.73 mg/kg; ED50 (Rattus norvegicus [10]): 5.2 mg/kg
OC(CCCN1CCN(c2ncccn2)CC1)(c1ccc(F)cc1)c1ccc(F)cc1 | 400 | 200 | 52.9 | > 1000 | > 50 | – | –
COc1nc(N2CCN(CCCC(O)c3ccc(F)cc3)CC2)ncc1F (configuration not stated) | 180 | 3940 | 40.8 | 24 | 54 | 79.2 | –
OC(CCCN1CCN(c2ncc(Cl)cn2)CC1)c1ccc(F)cc1 (configuration not stated) | 1420 | 5660 | 87.1 | 22 | > 100 | 148 | –
OC(CCCN1CCN(c2ncc(F)cn2)CC1)c1ccc(F)cc1 (stereo in doubt; 16) [BMY-14802] | 520 | – | – | – | 33 | – | IC50 [14]: 460 nM; ED50 (Mus musculus [5]): > 100 mg/kg; ED50 (Mus musculus [6]): > 100 mg/kg; Bmax (Rattus norvegicus [17]): 233 fmol/mg protein; Bmax (Rattus norvegicus [18]): 212 fmol/mg protein; ED50 (Rattus norvegicus [12]): >100 mg/kg; ED50 (Rattus norvegicus [8]): 20.1 mg/kg; ED50 (Rattus norvegicus [9]): 87.3 mg/kg; ED50 (Rattus norvegicus [10]): 43.5 mg/kg; Kd (Rattus norvegicus [19]): 0.101 nM; Kd (Rattus norvegicus [20]): 0.121 nM
O=C(CCCN1CCN(c2ncc(Cl)cn2)CC1)c1ccc(F)cc1 | 51 | 817 | > 100 | – | – | – | –
CCC(O)(CCCN1CCN(c2ncc(F)cn2)CC1)c1ccc(F)cc1 (configuration not stated) | > 1000 | 3750 | 48.5 | 370 | > 50 | > 100 | –
OC(CCCN1CCN(c2ncccn2)CC1)c1ccc(F)cc1 (configuration not stated) | 162 | 1380 | 25 | 130 | 32.3 | > 100 | –
O/N=C(\CCCN1CCN(c2ncc(F)cn2)CC1)c1ccc(F)cc1 | 22 | – | > 100 | 81 | – | – | –
O=C(CCCN1CCN(c2ncccn2)CC1)c1ccc(F)cc1 | 6 | 679 | 25.3 | 430 | 21.6 | > 100 | –
CSc1nc(N2CCN(CCCC(O)c3ccc(F)cc3)CC2)ncc1F (configuration not stated) | 305 | > 1000 | > 100 | 26 | > 100 | – | –
O=C(CCCN1CCN(c2ncc(F)cn2)CC1)c1ccc(F)cc1 | 29 | – | 36.3 | 130 | 58.9 | 144 | –
OC(CCCN1CCN(c2ncc(F)cn2)CC1)(c1ccc(F)cc1)c1ccc(F)cc1 | 1140 | – | > 100 | – | – | – | –
CCC(O)(CCCN1CCN(c2ncccn2)CC1)c1ccc(F)cc1 (configuration not stated) | 230 | 415 | > 100 | – | > 100 | – | –
O[C@@H](CCCN1CCN(c2ncc(F)cn2)CC1)c1ccc(F)cc1 [BMY-14802] | – | – | – | – | – | – | IC50 [14]: 570 nM; ED50 (Rattus norvegicus [12]): 38.1 mg/kg; ED50 (Rattus norvegicus [11]): 25.4 mg/kg
NC(CCCN1CCN(c2ncc(F)cn2)CC1)c1ccc(F)cc1 (configuration not stated) | 446 | > 1000 | > 100 | ~1000 | – | – | –
CSc1nc(N2CCN(CCCC(=O)c3ccc(F)cc3)CC2)ncc1F | 95 | 396 | > 100 | 120 | > 100 | – | –
OC(CCN1CCN(c2ncc(F)cn2)CC1)c1ccc(F)cc1 (configuration not stated) | 814 | > 1000 | > 100 | 160 | > 100 | – | –
CC(O)(CCCN1CCN(c2ncc(F)cn2)CC1)c1ccc(F)cc1 (configuration not stated) | – | 2120 | > 25 | 110 | > 50 | > 100 | –
OC(CCCN1CCN(c2ncc(Br)cn2)CC1)c1ccc(F)cc1 (configuration not stated) | 1500 | > 1000 | 50 | 26 | > 65 | 108 | –
